Source: ChEMBL document CHEMBL4689842, “EUbOPEN Chemogenomics Library wave 1” (2021)
Where “and” joins values, the source holds several entries; their conditions need not be identical. Equal entries are not always repeated.

System: Fibroblast
Assay: Multiplex assay against human fibroblast
Type: toxicity, cell-based
In short: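 Per cents of healthy-nucleus cells form the tubulin, mitochondrial-mass and membrane-permeability phenotype values. Live cells were stained at seeding with Hoechst33342, BioTracker Green Microtubule Cytoskeleton Dye, MitoTracker Red and Annexin V Alexa Fluor 680. After compound addition they were imaged on a CQ1 microscope at 37°C and 5% CO2, and CellPathfinder machine-learning gating split them into Hoechst high-intensity objects or normal cells, normal cells into healthy, pyknosed or fragmented nuclei, and pyknosed cells into mitotic or apoptotic.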

[1] = 12 h, 10 µM, compound concentration 10 uM, replicate 1
[2] = 12 h, 10 µM, compound concentration 10 uM, replicate 2
[3] = 24 h, 10 µM, compound concentration 10 uM, replicate 1
[4] = 24 h, 10 µM, compound concentration 10 uM, replicate 2
[5] = 12 h, 1 µM, compound concentration 1 uM, replicate 1
[6] = 12 h, 1 µM, compound concentration 1 uM, replicate 2
[7] = 24 h, 1 µM, compound concentration 1 uM, replicate 1
[8] = 24 h, 1 µM, compound concentration 1 uM, replicate 2
[9] = 48 h, 1 µM, compound concentration 1 uM, replicate 1
[10] = 48 h, 1 µM, compound concentration 1 uM, replicate 2
[11] = 48 h, 10 µM, compound concentration 10 uM, replicate 1
[12] = 48 h, 10 µM, compound concentration 10 uM, replicate 2

SMILES: COc1ccc(Oc2cc(NCCC(F)(F)F)c3ncc(-c4ccc(C(=O)NC5CC5)c(C)c4)n3n2)c(F)c1F [BAY-1217389]
- Population Apoptotic (%) [1]: 63% and 54%
- Population Fragmented Nuclei (%) [1]: 28% and 27%
- Population Healthy Nuclei (%) [1]: 48% and 59%
- Population Hoechst High Intensity Objects (%) [1]: 18% and 14%
- Population Membrane Permeable-Phenotype (%) [1]: 18% and 15%
- Population Mitotic Cells (%) [1]: 36% and 45%
- Population Normal (%) [1]: 81% and 85%
- Population Pyknosed Nuclei (%) [1]: 23% and 12%
- Population Tubulin-Different-Phenotype (%) [1]: 45% and 31%
- Total Cell Count [1]: 203 and 339
- Population Apoptotic (%) [2]: 65% and 22%
- Population Fragmented Nuclei (%) [2]: 35% and 55%
- Population Healthy Nuclei (%) [2]: 33% and 28%
- Population Hoechst High Intensity Objects (%) [2]: 23% and 34%
- Population Membrane Permeable-Phenotype (%) [2]: 20%
- Population Mitochondria Different-Phenotype (%) [2]: 34% and 18%
- Population Mitotic Cells (%) [2]: 35% and 77%
- Population Normal (%) [2]: 76% and 65%
- Population Pyknosed Nuclei (%) [2]: 30% and 16%
- Population Tubulin-Different-Phenotype (%) [2]: 38% and 50%
- Total Cell Count [2]: 170 and 86
- Population Apoptotic (%) [3]: 77% and 48%
- Population Fragmented Nuclei (%) [3]: 30% and 23%
- Population Healthy Nuclei (%) [3]: 41% and 63%
- Population Hoechst High Intensity Objects (%) [3]: 15% and 13%
- Population Membrane Permeable-Phenotype (%) [3]: 12% and 8%
- Population Mitotic Cells (%) [3]: 22% and 51%
- Population Normal (%) [3]: 84% and 86%
- Population Pyknosed Nuclei (%) [3]: 27% and 13%
- Population Tubulin-Different-Phenotype (%) [3]: 59% and 27%
- Total Cell Count [3]: 211 and 319
- Population Fragmented Nuclei (%) [4]: 54% and 47%
- Population Healthy Nuclei (%) [4]: 20% and 36%
- Population Hoechst High Intensity Objects (%) [4]: 19% and 30%
- Population Membrane Permeable-Phenotype (%) [4]: 18% and 19%
- Population Mitochondria Different-Phenotype (%) [4]: 18% and 23%
- Population Mitotic Cells (%) [4]: 32% and 88%
- Population Normal (%) [4]: 80% and 69%
- Population Pyknosed Nuclei (%) [4]: 24% and 15%
- Population Tubulin-Different-Phenotype (%) [4]: 29% and 52%

SMILES: Cc1c(-c2ccc(O)cc2)n(Cc2ccc(OCCN3CCCCCC3)cc2)c2ccc(O)cc12 [BAZEDOXIFENE]
- Population Apoptotic (%) [5]: 69%
- Population Fragmented Nuclei (%) [5]: 27%
- Population Healthy Nuclei (%) [5]: 33%
- Population Hoechst High Intensity Objects (%) [5]: 13%
- Population Membrane Permeable-Phenotype (%) [5]: 16%
- Population Mitochondria Different-Phenotype (%) [5]: 19%
- Population Mitotic Cells (%) [5]: 30%
- Population Normal (%) [5]: 86%
- Population Pyknosed Nuclei (%) [5]: 39%
- Population Tubulin-Different-Phenotype (%) [5]: 58%
- Total Cell Count [5]: 106
- Population Apoptotic (%) [6]: 0%
- Population Fragmented Nuclei (%) [6]: 13%
- Population Healthy Nuclei (%) [6]: 81%
- Population Hoechst High Intensity Objects (%) [6]: 10%
- Population Membrane Permeable-Phenotype (%) [6]: 5%
- Population Mitochondria Different-Phenotype (%) [6]: 20%
- Population Mitotic Cells (%) [6]: 100%
- Population Normal (%) [6]: 89%
- Population Pyknosed Nuclei (%) [6]: 4%
- Population Tubulin-Different-Phenotype (%) [6]: 17%
- Total Cell Count [6]: 48
- Population Apoptotic (%) [1]: 72%
- Population Fragmented Nuclei (%) [1]: 27%
- Population Healthy Nuclei (%) [1]: 36%
- Population Hoechst High Intensity Objects (%) [1]: 26%
- Population Membrane Permeable-Phenotype (%) [1]: 12%
- Population Mitochondria Different-Phenotype (%) [1]: 35%
- Population Mitotic Cells (%) [1]: 27%
- Population Normal (%) [1]: 73%
- Population Pyknosed Nuclei (%) [1]: 36%
- Population Tubulin-Different-Phenotype (%) [1]: 85%
- Total Cell Count [1]: 149
- Population Apoptotic (%) [2]: 60%
- Population Fragmented Nuclei (%) [2]: 7%
- Population Healthy Nuclei (%) [2]: 56%
- Population Hoechst High Intensity Objects (%) [2]: 2%
- Population Membrane Permeable-Phenotype (%) [2]: 26%
- Population Mitochondria Different-Phenotype (%) [2]: 100%
- Population Mitotic Cells (%) [2]: 40%
- Population Normal (%) [2]: 97%
- Population Tubulin-Different-Phenotype (%) [2]: 100%
- Total Cell Count [2]: 42
- Population Apoptotic (%) [7]: 80%
- Population Fragmented Nuclei (%) [7]: 27%
- Population Healthy Nuclei (%) [7]: 49%
- Population Hoechst High Intensity Objects (%) [7]: 14%
- Population Membrane Permeable-Phenotype (%) [7]: 22%
- Population Mitochondria Different-Phenotype (%) [7]: 8%
- Population Mitotic Cells (%) [7]: 19%
- Population Normal (%) [7]: 85%
- Population Pyknosed Nuclei (%) [7]: 23%
- Population Tubulin-Different-Phenotype (%) [7]: 46%
- Total Cell Count [7]: 106
- Population Apoptotic (%) [8]: 11%
- Population Fragmented Nuclei (%) [8]: 8%
- Population Healthy Nuclei (%) [8]: 75%
- Population Hoechst High Intensity Objects (%) [8]: 3%
- Population Membrane Permeable-Phenotype (%) [8]: 2%
- Population Mitochondria Different-Phenotype (%) [8]: 6%
- Population Mitotic Cells (%) [8]: 88%
- Population Normal (%) [8]: 96%
- Population Pyknosed Nuclei (%) [8]: 15%
- Population Tubulin-Different-Phenotype (%) [8]: 15%
- Total Cell Count [8]: 60
- Population Apoptotic (%) [3]: 62%
- Population Fragmented Nuclei (%) [3]: 20%
- Population Healthy Nuclei (%) [3]: 37%
- Population Hoechst High Intensity Objects (%) [3]: 23%
- Population Membrane Permeable-Phenotype (%) [3]: 12%
- Population Mitochondria Different-Phenotype (%) [3]: 71%
- Population Mitotic Cells (%) [3]: 37%
- Population Normal (%) [3]: 76%
- Population Pyknosed Nuclei (%) [3]: 41%
- Population Tubulin-Different-Phenotype (%) [3]: 84%
- Total Cell Count [3]: 134
- Population Apoptotic (%) [4]: 68%
- Population Fragmented Nuclei (%) [4]: 22%
- Population Healthy Nuclei (%) [4]: 30%
- Population Hoechst High Intensity Objects (%) [4]: 20%
- Population Membrane Permeable-Phenotype (%) [4]: 75%
- Population Mitochondria Different-Phenotype (%) [4]: 100%
- Population Mitotic Cells (%) [4]: 31%
- Population Normal (%) [4]: 80%
- Population Pyknosed Nuclei (%) [4]: 47%
- Population Tubulin-Different-Phenotype (%) [4]: 100%
- Total Cell Count [4]: 50
- Population Apoptotic (%) [9]: 50%
- Population Fragmented Nuclei (%) [9]: 42%
- Population Healthy Nuclei (%) [9]: 51%
- Population Hoechst High Intensity Objects (%) [9]: 14%
- Population Membrane Permeable-Phenotype (%) [9]: 26%
- Population Mitochondria Different-Phenotype (%) [9]: 4%
- Population Mitotic Cells (%) [9]: 50%
- Population Normal (%) [9]: 85%
- Population Pyknosed Nuclei (%) [9]: 6%
- Population Tubulin-Different-Phenotype (%) [9]: 44%
- Total Cell Count [9]: 115
- Population Apoptotic (%) [10]: 75%
- Population Fragmented Nuclei (%) [10]: 27%
- Population Healthy Nuclei (%) [10]: 68%
- Population Hoechst High Intensity Objects (%) [10]: 16%
- Population Membrane Permeable-Phenotype (%) [10]: 15%
- Population Mitochondria Different-Phenotype (%) [10]: 1%
- Population Mitotic Cells (%) [10]: 25%
- Population Normal (%) [10]: 83%
- Population Pyknosed Nuclei (%) [10]: 3%
- Population Tubulin-Different-Phenotype (%) [10]: 46%
- Total Cell Count [10]: 123
- Population Apoptotic (%) [11]: 85%
- Population Fragmented Nuclei (%) [11]: 39%
- Population Healthy Nuclei (%) [11]: 29%
- Population Hoechst High Intensity Objects (%) [11]: 18%
- Population Membrane Permeable-Phenotype (%) [11]: 33%
- Population Mitochondria Different-Phenotype (%) [11]: 55%
- Population Mitotic Cells (%) [11]: 14%
- Population Normal (%) [11]: 81%
- Population Pyknosed Nuclei (%) [11]: 30%
- Population Tubulin-Different-Phenotype (%) [11]: 81%
- Total Cell Count [11]: 112
- Population Apoptotic (%) [12]: 83%
- Population Fragmented Nuclei (%) [12]: 42%
- Population Healthy Nuclei (%) [12]: 37%
- Population Hoechst High Intensity Objects (%) [12]: 35%
- Population Membrane Permeable-Phenotype (%) [12]: 21%
- Population Mitochondria Different-Phenotype (%) [12]: 47%
- Population Mitotic Cells (%) [12]: 16%
- Population Normal (%) [12]: 64%
- Population Pyknosed Nuclei (%) [12]: 19%
- Population Tubulin-Different-Phenotype (%) [12]: 65%
- Total Cell Count [12]: 95
